From ChEMBL document CHEMBL1240328, “Selective compounds define Hsp90 as a major inhibitor of apoptosis in small-cell lung cancer” (Nat Chem Biol, 2007)
Calls of active or inactive are those of the source. The calls are words filed in the database; no cut-off is given here.

Experiments:
Assay type in all cases: cell-based
[1] = target: Heat shock protein HSP 90-beta (Homo sapiens) (UniProt P08238); assay: Inhibition of HSP90-mediated antiapoptotic activity in human SKBR3 cells assessed as induction of caspase-9 cleavage at 50 uM after 24 hrs by Western blot analysis; conditions: SK-BR-3
Method in brief: (§1)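 SKBr3 cells at 60–70% confluence were exposed to drug or DMSO vehicle. Lysis was in 50 mM Tris pH 7.4, 150 mM NaCl, 1% NP-40, with protein measured by BCA. Lysates of 20–100 µg were run on SDS-PAGE, blotted to nitrocellulose, probed with primary antibodies and detected with a peroxidase-conjugated secondary (1:5,000). Loading was checked with β-actin or PI(3)K p85.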

NCI-H526 [2] = assay: Inhibition of HSP70-mediated antiapoptotic activity in human NCI-H526 cells assessed as induction of PARP cleavage after 24 hrs by Western blot analysis
Method in brief: (§2)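 NCI-H526 cells were treated for 24 h. PARP and caspase-3 cleavage were read by western blot of lysates in Tris/NaCl/NP-40 buffer. Apaf-1 complexes were immunoprecipitated with Apaf-1 antibody, using control IgG, then blotted.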

[3] = target: Heat shock protein HSP 90-beta (Homo sapiens) (UniProt P08238); assay: Inhibition of HSP90-mediated antiapoptotic activity in human NCI-H187 cells assessed as mitochondrial membrane depolarization at 5 uM after 72 hrs by JC-1 staining-based flow cytometry
Method in brief: (§3)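 SCLC cells treated for 72 h with graded doses. Mitochondrial membrane potential read by flow cytometry after JC-1 staining, with green-only emission indicating depolarization. Sub-G1 DNA content read after propidium iodide staining. CCCP used as positive control. n = 3 repeat experiments.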

[4] = target: Heat shock protein HSP 90-beta (Homo sapiens) (UniProt P08238); assay: Inhibition of HSP90-mediated antiapoptotic activity in human NCI-H526 cells assessed as induction of Akt degradation at 50 uM after 24 hrs by Western blot analysis
[5] = target: Heat shock protein HSP 90-beta (Homo sapiens) (UniProt P08238); assay: Inhibition of HSP90-mediated antiapoptotic activity in human SKBR3 cells assessed as induction of PARP cleavage at 20 uM after 24 hrs by Western blot analysis; conditions: SK-BR-3; method in brief: as §1
[6] = target: Heat shock protein HSP 90-beta (Homo sapiens) (UniProt P08238); assay: Inhibition of HSP90-mediated antiapoptotic activity in human NCI-H526 cells assessed as induction of caspase-9 cleavage at 10 uM after 24 hrs by Western blot analysis
Method in brief: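 NCI-H526 cells at 60–70% confluence were exposed to drug or DMSO for 24 h. Lysed in 50 mM Tris pH 7.4, 150 mM NaCl, 1% NP-40, with protein measured by BCA. 20–100 µg run on SDS-PAGE and blotted to nitrocellulose. Probed with cleaved-protein antibodies and peroxidase secondary at 1:5,000, with β-actin as loading control.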

[7] = target: Heat shock protein HSP 90-beta (Homo sapiens) (UniProt P08238); assay: Effect on HSP90-mediated Bcl-XL expression in human NCI-H526 cells at 25 uM after 24 hrs by Western blot analysis
Method in brief: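 NCI-H526 cells were exposed for 24 h to drug or DMSO vehicle. Lysates were made in 50 mM Tris pH 7.4, 150 mM NaCl, 1% NP-40 and quantified by BCA. Western blot used 20–100 µg protein per lane, with β-actin as loading control.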

[8] = target: Heat shock protein HSP 90-beta (Homo sapiens) (UniProt P08238); assay: Inhibition of HSP90-mediated antiapoptotic activity in human NCI-H526 cells assessed as induction of PARP cleavage at 10 uM after 72 hrs by fluorescence assay in presence of caspase-9 inhibitor Z-LEHD-FMK
NCI-H526 [9] = assay: Inhibition of HSP70-mediated antiapoptotic activity in human NCI-H526 cells assessed as release of Apaf-1 from chaperon complex after 24 hrs by Western blot analysis; method in brief: as §2
[10] = target: Heat shock protein HSP 90-beta (Homo sapiens) (UniProt P08238); assay: Inhibition of HSP90-mediated antiapoptotic activity in human NCI-H187 cells assessed as subG1 accumulation at 25 uM after 72 hrs by propidium iodide staining-based flow cytometry; method in brief: as §3
[11] = target: Heat shock protein HSP 90-beta (Homo sapiens) (UniProt P08238); assay: Inhibition of HSP90-mediated antiapoptotic activity in human NCI-H187 cells assessed as subG1 accumulation at 2.5 uM after 72 hrs by propidium iodide staining-based flow cytometry; method in brief: as §3
SK-BR-3 = assay: Inhibition of HSP70-mediated antiapoptotic activity in human SKBR3 cells assessed as induction of PARP cleavage after 24 hrs by Western blot analysis
Method in brief: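 SKBr3 cells were treated for 24 h. Lysates were probed by western blot for caspase-3 and PARP cleavage. Apaf-1 complexes were pulled down with Apaf-1 antibody (with control IgG) and immunoblotted.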

[12] = target: Heat shock protein HSP 90-beta (Homo sapiens) (UniProt P08238); assay: Inhibition of HSP90-mediated antiapoptotic activity in human NCI-N417 cells assessed as subG1 accumulation at 5 uM after 72 hrs by propidium iodide staining-based flow cytometry; conditions: NCI-H417
Method in brief: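 Asynchronously growing cells were treated with compound, stained with propidium iodide and analysed by flow cytometry. The read-out was the percentage of cells with sub-G1 DNA content.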

[13] = target: Heat shock protein HSP 90-beta (Homo sapiens) (UniProt P08238); assay: Inhibition of HSP90-mediated antiapoptotic activity in human MCF7 cells assessed as induction of caspase-3 cleavage at 400 uM after 24 hrs by Western blot analysis

Chain of Heat shock protein HSP 90-beta (Homo sapiens) (P08238 whole entry): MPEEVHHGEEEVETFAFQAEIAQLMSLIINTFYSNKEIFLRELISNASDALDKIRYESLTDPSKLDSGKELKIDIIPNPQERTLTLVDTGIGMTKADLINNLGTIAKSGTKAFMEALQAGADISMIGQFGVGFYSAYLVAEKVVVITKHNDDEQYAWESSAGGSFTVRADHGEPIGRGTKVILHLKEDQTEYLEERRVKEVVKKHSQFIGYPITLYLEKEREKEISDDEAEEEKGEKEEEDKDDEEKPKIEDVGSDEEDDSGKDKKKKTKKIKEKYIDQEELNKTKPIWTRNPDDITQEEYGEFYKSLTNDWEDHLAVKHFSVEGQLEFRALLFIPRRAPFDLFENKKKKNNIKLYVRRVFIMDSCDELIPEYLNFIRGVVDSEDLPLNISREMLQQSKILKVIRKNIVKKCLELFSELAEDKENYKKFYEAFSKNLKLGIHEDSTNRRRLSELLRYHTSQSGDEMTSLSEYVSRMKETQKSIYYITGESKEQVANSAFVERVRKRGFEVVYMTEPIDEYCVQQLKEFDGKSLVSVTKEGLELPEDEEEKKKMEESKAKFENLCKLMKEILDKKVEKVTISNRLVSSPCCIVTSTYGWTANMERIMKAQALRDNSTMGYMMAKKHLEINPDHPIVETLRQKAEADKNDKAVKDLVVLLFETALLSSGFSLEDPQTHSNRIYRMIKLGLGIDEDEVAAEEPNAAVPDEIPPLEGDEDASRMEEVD

- Activity [1]: inactive
- Activity [3]: inactive
- Activity [4]: inactive
- Activity [5]: inactive
- Activity [6]: inactive
- Activity [7]: inactive
- Activity [8]: inactive
- Activity [10]: inactive
- Activity [11]: inactive
- Activity [12]: inactive
- Activity [13]: inactive
SMILES: O=CN1CC/C(=C/c2ccc3c(c2)OCO3)C1=O
- inhibition (NCI-H526 [2]): inactive
- inhibition (NCI-H526 [9]): inactive
- inhibition (SK-BR-3): Active
